The source made the active and inactive calls. The calls are words filed in the database; no cut-off is given here.
How the values were obtained:
Format in all cases: functional, cell-based
[1] = target: T1, Bile acid receptor (Homo sapiens) (UniProt Q96RI1); experiment: Agonist activity at FXR expressed in human HepG2 cells at 50 uM after 48 hrs by luciferase reporter gene based transactivation assay
T1 sequence (whole entry): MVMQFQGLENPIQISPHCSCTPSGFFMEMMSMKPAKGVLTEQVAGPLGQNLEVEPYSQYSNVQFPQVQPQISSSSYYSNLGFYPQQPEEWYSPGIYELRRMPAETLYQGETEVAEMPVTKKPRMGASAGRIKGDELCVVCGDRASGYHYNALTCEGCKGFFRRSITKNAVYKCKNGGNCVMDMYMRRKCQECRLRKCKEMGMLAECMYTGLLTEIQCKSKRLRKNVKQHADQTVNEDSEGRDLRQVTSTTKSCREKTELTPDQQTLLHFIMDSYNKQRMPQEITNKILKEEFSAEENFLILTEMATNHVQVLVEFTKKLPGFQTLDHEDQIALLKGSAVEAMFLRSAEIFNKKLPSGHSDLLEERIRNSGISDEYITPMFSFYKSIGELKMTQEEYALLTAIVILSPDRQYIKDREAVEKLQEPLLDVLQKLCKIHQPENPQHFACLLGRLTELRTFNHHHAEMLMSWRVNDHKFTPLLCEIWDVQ
In short: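 HepG2 cells (5 × 10⁵/well) were transfected using Fugene HD with pSG5-FXR, pSG5-RXR, pCMV-β-gal and the p(hsp27)-TK-LUC reporter (IR1 element). Cells were stimulated 48 h post-transfection for 18 h. Luciferase from lysates was normalised to β-galactosidase activity. Four experiments were run.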

[2] = target: T1, Bile acid receptor (Homo sapiens); experiment: Antagonist activity at FXR expressed in human HepG2 cells assessed as inhibition of CDCA-mediated transactivation at 10 uM after 48 hrs by luciferase reporter gene assay
In short: (§1)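 Antagonism was tested in the FXR transactivation system: HepG2 cells transfected with FXR, RXR, β-gal and the hsp27 IR1-luciferase reporter. Cells were stimulated 48 h after transfection for 18 h with 10 μM CDCA plus test agent. Luciferase was normalised to β-gal. Four experiments were run.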

[3] = target: T1, Bile acid receptor (Homo sapiens); experiment: Antagonist activity at FXR expressed in human HepG2 cells assessed as inhibition of CDCA-mediated transactivation at 50 uM after 48 hrs by luciferase reporter gene assay; in short: as §1
[4] = target: T2, Nuclear receptor subfamily 1 group I member 2 (Homo sapiens, UniProt O75469); experiment: Agonist activity at PXR expressed in human HepG2 cells assessed as transactivation […] by luciferase reporter gene assay
T2 sequence (O75469 whole entry): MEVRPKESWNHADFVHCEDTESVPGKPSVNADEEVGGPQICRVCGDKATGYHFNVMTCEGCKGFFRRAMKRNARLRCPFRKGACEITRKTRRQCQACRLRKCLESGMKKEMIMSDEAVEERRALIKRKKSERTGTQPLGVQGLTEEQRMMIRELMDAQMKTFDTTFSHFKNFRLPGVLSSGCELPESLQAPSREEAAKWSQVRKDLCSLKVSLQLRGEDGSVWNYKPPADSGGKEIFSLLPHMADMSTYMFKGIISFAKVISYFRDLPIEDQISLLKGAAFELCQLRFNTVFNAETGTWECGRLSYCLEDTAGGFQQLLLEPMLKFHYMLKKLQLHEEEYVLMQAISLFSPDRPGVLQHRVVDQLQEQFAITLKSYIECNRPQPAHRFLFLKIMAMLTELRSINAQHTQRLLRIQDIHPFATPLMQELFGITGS

[5] = target: T1, Bile acid receptor (Homo sapiens); experiment: Agonist activity at FXR expressed in human HepG2 cells assessed as increase in OSTalpha mRNA level at 10 uM by RT-PCR analysis
In short: (§2)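 HepG2 cells exposed to 10 μM test agent, alone or with 10 μM CDCA. mRNA was measured by SYBR Green real-time PCR with 50 ng template and 0.2 μM of each primer. Cycling was 95 °C 2 min, then 40 cycles of 95/55/72 °C. Reactions ran in triplicate. CT was normalised to GAPDH, and ΔΔCT was taken against untreated cells. Four experiments were run.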

[6] = target: T1, Bile acid receptor (Homo sapiens); experiment: Agonist activity at FXR expressed in human HepG2 cells assessed as increase in BSEP mRNA level at 10 uM by RT-PCR analysis; in short: as §2
[7] = target: T1, Bile acid receptor (Homo sapiens); experiment: Agonist activity at FXR expressed in human HepG2 cells assessed as effect on SHP mRNA level at 10 uM by RT-PCR analysis; in short: as §2
[8] = target: T1, Bile acid receptor (Homo sapiens); experiment: Agonist activity at FXR expressed in human HepG2 cells assessed as increase in CYP7A1 mRNA level at 10 uM by RT-PCR analysis relative to control; in short: as §2
[9] = target: T2, Nuclear receptor subfamily 1 group I member 2; experiment: Antagonist activity at PXR expressed in human HepG2 cells assessed as inhibition of rifaximin-induced CYP3A4 mRNA expression at 50 uM by RT-PCR analysis; conditions: hepg2, 50 µM
[10] = target: T1, Bile acid receptor (Homo sapiens); experiment: Antagonist activity at FXR expressed in human HepG2 cells assessed as inhibition of 6-ECDCA-mediated transactivation at 10 uM after 48 hrs by luciferase reporter gene assay
In short: (§3)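 The FXR/RXR/hsp27-luciferase HepG2 transfection system was used, with test agent co-administered alongside 6-ECDCA. Stimulation was 18 h, starting 48 h after transfection. Luciferase was normalised to β-galactosidase.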

[11] = target: T1, Bile acid receptor (Homo sapiens); experiment: Antagonist activity at FXR expressed in human HepG2 cells assessed as inhibition of 6-ECDCA-mediated transactivation at 50 uM after 48 hrs by luciferase reporter gene assay; in short: as §3

Row | Activity [1] | inhibition [2] | inhibition [3] | Activity [4] | Activity [5] | Activity [7] | fold change (FC) [8] | inhibition (INH) [9] | inhibition [10] | inhibition [11] | Structure (SMILES) | Activity [6]
1 | Active | inactive | inactive | Active | Active | inactive | 2 | Not Active | inactive | inactive | C=C1[C@@H](O)CC[C@@]2(C)[C@H]1C[C@@H](O)C1=C3[C@H](O)C[C@H]([C@H](C)CC[C@@H](C)C(C)C)[C@@]3(C)CC[C@@H]12 [CONICASTEROL E] | Active
2 |  |  |  | Active |  |  |  |  |  |  | CO[C@H]1/C=C/O[C@@]2(C)Oc3c(C)c(O)c4c(O)c(c5c(nc6cc(C)ccn65)c4c3C2=O)NC(=O)/C(C)=C\C=C\[C@H](C)[C@H](O)[C@@H](C)[C@@H](O)[C@@H](C)[C@H](OC(C)=O)[C@@H]1C [RIFAXIMIN] | 

— ChEMBL document CHEMBL1949586, “Conicasterol E, a small heterodimer partner sparing farnesoid X receptor modulator endowed with a pregnane X receptor agonistic activity, from the marine sponge Theonella swinhoei” (J Med Chem, 2012)
